{"data": "Experimental data collected from several papers", "note": "Lines come from different studies, so protocols differ."}
{"Structure (SMILES)": "CC(C)C[C@@H]1NC(=O)CNC(=O)[C@H](CC(N)=O)NC(=O)[C@H](CCCNC(=N)N)NC(=O)[C@H]([C@@H](C)O)NC(=O)[C@@H]2CSSC[C@@H]3NC(=O)[C@H]([C@@H](C)O)NC(=O)CNC(=O)CNC(=O)[C@H](C(C)C)NC(=O)[C@@H]4CSSC[C@H](NC(=O)[C@H]([C@@H](C)O)NC(=O)[C@H](CSSC[C@H](NC(=O)[C@H](C(C)C)NC(=O)[C@H](CCCCN)NC1=O)C(=O)NCC(=O)N[C@@H](CCC(=O)O)C(=O)N[C@@H]([C@@H](C)O)C(=O)N4)NC(=O)CNC(=O)[C@@H]1CCCN1C(=O)[C@H]([C@@H](C)O)NC(=O)[C@H](CC(N)=O)NC3=O)C(=O)N[C@@H](CO)C(=O)N[C@@H](Cc1c[nH]c3ccccc13)C(=O)N1CCC[C@H]1C(=O)N[C@@H](C(C)C)C(=O)N2", "target or system": "Sf9", "assay": "cell growth or viability, MTT", "conditions": "24 h", "endpoint": "IC50", "result": "> 32000 nM"}
{"Structure (SMILES)": "C[N+]1=C2C=C(N)C(=O)c3[nH]cc(c32)CC1", "target or system": "Plasmodium falciparum", "assay": "parasite growth, SYBR Green", "system": "DD2", "conditions": "blood stage", "endpoint": "IC50", "result": "411 nM"}
{"Structure (SMILES)": "CCCCNC[C@@H](O)c1cc(Cl)cc2c1-c1ccc(Cl)cc1C2", "target or system": "Plasmodium falciparum", "assay": "parasite growth, SYBR Green", "system": "W2", "conditions": "48 h, drug-resistant strain, blood stage", "endpoint": "IC50", "result": "29 nM"}
{"Structure (SMILES)": "CC(C)C[C@@H]1NC(=O)CNC(=O)[C@H](CC(N)=O)NC(=O)[C@H](CCCNC(=N)N)NC(=O)[C@H]([C@@H](C)O)NC(=O)[C@@H]2CSSC[C@@H]3NC(=O)[C@H]([C@@H](C)O)NC(=O)CNC(=O)CNC(=O)[C@H](C(C)C)NC(=O)[C@@H]4CSSC[C@H](NC(=O)[C@H]([C@@H](C)O)NC(=O)[C@H](CSSC[C@H](NC(=O)[C@H](C(C)C)NC(=O)[C@@H]5CCCN5C1=O)C(=O)NCC(=O)N[C@@H](CCCCN)C(=O)N[C@@H]([C@@H](C)O)C(=O)N4)NC(=O)CNC(=O)[C@@H]1CCCN1C(=O)[C@H]([C@@H](C)O)NC(=O)[C@H](CC(N)=O)NC3=O)C(=O)N[C@@H](CO)C(=O)N[C@@H](Cc1c[nH]c3ccccc13)C(=O)N1CCC[C@H]1C(=O)N[C@@H](C(C)C)C(=O)N2", "target or system": "Sf9", "assay": "cell growth or viability, MTT", "conditions": "24 h", "endpoint": "IC50", "result": "> 32000 nM"}
{"Structure (SMILES)": "OC(c1cc(C(F)(F)F)nc2c(C(F)(F)F)cccc12)C1CCCCN1 (stereo not shown)", "target or system": "Plasmodium falciparum", "assay": "parasite growth, SYBR Green", "system": "W2", "conditions": "48 h, drug-resistant strain, blood stage", "endpoint": "IC50", "result": "20.7 nM"}
{"Structure (SMILES)": "Cc1c2ccncc2c(C)c2c1[nH]c1ccccc12", "target or system": "NCI-H460", "assay": "cell growth or viability, SRB", "conditions": "72 h", "endpoint": "GI50", "result": "4.1 µM"}
{"Structure (SMILES)": "Cn1cc2c3c1C(=O)C(N)=CC3=NCC2", "target or system": "Plasmodium falciparum", "assay": "parasite growth, SYBR Green", "system": "3D7", "conditions": "blood stage", "endpoint": "IC50", "result": "3300 nM"}
{"Structure (SMILES)": "CCCCCNCC(O)c1cc(Cl)cc2c1-c1ccc(Cl)cc1C2 (racemic)", "target or system": "Plasmodium falciparum", "assay": "parasite growth, SYBR Green", "system": "W2", "conditions": "48 h, drug-resistant strain, blood stage", "endpoint": "IC50", "result": "8.7 nM"}
{"Structure (SMILES)": "Cn1cc2c3c1C(=O)C(N)=CC3=[N+](C)CC2", "target or system": "Plasmodium falciparum", "assay": "parasite growth, SYBR Green", "system": "DD2", "conditions": "blood stage", "endpoint": "IC50", "result": "1350 nM"}
{"Structure (SMILES)": "CC(C)C[C@@H]1NC(=O)[C@H](CC(N)=O)NC(=O)[C@H](CCCNC(=N)N)NC(=O)[C@H]([C@@H](C)O)NC(=O)[C@@H]2CSSC[C@@H]3NC(=O)[C@H]([C@@H](C)O)NC(=O)CNC(=O)CNC(=O)[C@H](C(C)C)NC(=O)[C@@H]4CSSC[C@H](NC(=O)[C@H]([C@@H](C)O)NC(=O)[C@H](CSSC[C@H](NC(=O)[C@H](C(C)C)NC(=O)[C@@H]5CCCN5C(=O)[C@H](CC(C)C)NC1=O)C(=O)NCC(=O)N[C@@H](CCC(=O)O)C(=O)N[C@@H]([C@@H](C)O)C(=O)N4)NC(=O)CNC(=O)[C@@H]1CCCN1C(=O)[C@H]([C@@H](C)O)NC(=O)[C@H](CC(N)=O)NC3=O)C(=O)N[C@@H](CO)C(=O)N[C@@H](Cc1c[nH]c3ccccc13)C(=O)N1CCC[C@H]1C(=O)N[C@@H](C(C)C)C(=O)N2", "target or system": "Sf9", "assay": "cell growth or viability, MTT", "conditions": "24 h", "endpoint": "IC50", "result": "1800 nM"}
